Active and inactive are the calls of the source. The rule behind the calls is not given here.
What was measured:
[1] = system: MGC-803; assay: Cytotoxicity against human MGC803 cells assessed as cell viability after 48 hrs by MTT assay; format: functional, cell-based; conditions: MGC-803, 48 h
Outline: (§1)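 Cells were trypsinized, seeded in 96-well plates at 2 × 10³ cells/well and grown for 24 h. Medium was then replaced with compound solutions (in DMSO, range from 0.1) for 48 h, and viability was read by MTT. Cancer lines were grown in RPMI 1640 + 10% FCS. IC50 from 3 independent experiments, each in triplicate.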

[2] = system: A-375; assay: Cytotoxicity against human A375 cells assessed as cell viability after 48 hrs by MTT assay; format: functional, cell-based; conditions: A-375, 48 h; outline: as §1
[3] = system: HepG2; assay: Cytotoxicity against human HepG2 cells assessed as cell viability after 48 hrs by MTT assay; format: functional, cell-based; conditions: HepG2, 48 h; outline: as §1
[4] = system: NCI-H460; assay: Cytotoxicity against human NCI-H460 cells assessed as cell viability after 48 hrs by MTT assay; format: functional, cell-based; conditions: NCI-H460, 48 h; outline: as §1
[5] = system: MGC-803; assay: Cell cycle arrest in human MGC803 cells assessed as accumulation at S phase at 1 uM after 48 hrs by propidium iodide staining-based FACS analysis relative to control; format: functional
[6] = system: MGC-803; assay: Cell cycle arrest in human MGC803 cells assessed as accumulation at G0/G1 phase at 10 uM after 48 hrs by propidium iodide staining-based FACS analysis relative to control; format: functional
[7] = system: MGC-803; assay: Cell cycle arrest in human MGC803 cells assessed as accumulation at sub G1 phase at 1 uM after 48 hrs by propidium iodide staining-based FACS analysis relative to control; format: functional
[8] = system: MGC-803; assay: Cell cycle arrest in human MGC803 cells assessed as accumulation at G2/M phase at 1 uM after 48 hrs by propidium iodide staining-based FACS analysis relative to control; format: functional
[9] = system: MGC-803; assay: Cell cycle arrest in human MGC803 cells assessed as accumulation at sub G1 phase at 10 uM after 48 hrs by propidium iodide staining-based FACS analysis relative to control; format: functional
[10] = system: MGC-803; assay: Cell cycle arrest in human MGC803 cells assessed as accumulation at S phase at 10 uM after 48 hrs by propidium iodide staining-based FACS analysis relative to control; format: functional
[11] = system: MGC-803; assay: Cell cycle arrest in human MGC803 cells assessed as accumulation at G0/G1 phase at 1 uM after 48 hrs by propidium iodide staining-based FACS analysis relative to control; format: functional
[12] = system: MGC-803; assay: Cell cycle arrest in human MGC803 cells assessed as accumulation at G2/M phase at 10 uM after 48 hrs by propidium iodide staining-based FACS analysis relative to control; format: functional
[13] = system: Cellular tumor antigen p53 (Homo sapiens), P04637 [UNDEFINED MUTATION]; assay: Inhibition of P53 mutant phosphorylation at s392 in human MGC803 cells at 1 to 10 uM after 24 hrs by Western blot analysis; format: cell-based; conditions: MGC-803
Outline: (§2)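 MGC-803 cells, 3 × 10⁵ per well of a 6-well plate, exposed to compound for 24 h. Cells were washed in ice-cold PBS and lysed in sample buffer, then run on SDS-PAGE and transferred to nitrocellulose. Blots were probed with primary antibodies and […] anti-rabbit IgG and developed by ECL.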

[14] = system: MGC-803; assay: Cytotoxicity against human MGC803 cells assessed as cell viability at 1 to 10 uM after 48 hrs by MTT assay; format: functional, cell-based
[15] = system: Cellular tumor antigen p53 (Homo sapiens), P04637 [UNDEFINED MUTATION]; assay: Inhibition of P53 mutant acetylation at k373 in human MGC803 cells at 1 to 10 uM after 24 hrs by Western blot analysis; format: cell-based; conditions: MGC-803; outline: as §2

Cellular tumor antigen p53 (Homo sapiens), P04637 [UNDEFINED MUTATION], sequence (P04637 whole entry, looked up, change not shown): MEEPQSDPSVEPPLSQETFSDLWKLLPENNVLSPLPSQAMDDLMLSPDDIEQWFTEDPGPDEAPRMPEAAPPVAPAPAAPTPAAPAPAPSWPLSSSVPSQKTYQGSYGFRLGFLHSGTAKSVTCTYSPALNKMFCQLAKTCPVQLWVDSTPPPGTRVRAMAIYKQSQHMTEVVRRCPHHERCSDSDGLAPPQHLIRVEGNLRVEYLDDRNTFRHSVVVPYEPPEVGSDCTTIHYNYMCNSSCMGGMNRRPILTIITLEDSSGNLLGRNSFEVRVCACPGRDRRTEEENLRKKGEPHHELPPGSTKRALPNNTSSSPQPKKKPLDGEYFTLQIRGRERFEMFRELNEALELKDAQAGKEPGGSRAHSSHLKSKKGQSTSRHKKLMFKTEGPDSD

SMILES | IC50 [1] [µM] | IC50 [2] [µM] | IC50 [3] [µM] | IC50 [4] [µM] | further results
CN(C)CCCn1c(/C=C/c2cccc([N+](=O)[O-])c2)nc2cc(Cl)ccc2c1=O | 4.14 | 14 | 6.13 | 5.83 | –
COc1ccc(/C=C/c2nc3ccccc3c(=O)n2CCN(C)C)cc1OC | > 20 | > 20 | > 20 | > 20 | –
CN(C)CCn1c(/C=C/c2ccc(Cl)cc2Cl)nc2ccccc2c1=O | > 20 | > 20 | > 20 | > 20 | –
CCCCn1c(/C=C/c2ccc([N+](=O)[O-])cc2)nc2ccccc2c1=O | > 20 | > 20 | > 20 | > 20 | –
COc1cc2nc(/C=C/c3ccc([N+](=O)[O-])cc3)n(CCCN(C)C)c(=O)c2cc1OC | – | > 20 | – | – | –
CN(C)CCCn1c(/C=C/c2cccc(O)c2)nc2cc(Cl)ccc2c1=O | > 20 | > 20 | > 20 | 10.5 | –
CN(C)CCCn1c(/C=C/c2ccc(F)cc2)nc2ccccc2c1=O | > 20 | > 20 | > 20 | > 20 | –
CN(C)CCCn1c(/C=C/c2ccc(Cl)cc2Cl)nc2ccccc2c1=O | 3.89 | 7.15 | 4.2 | 5.86 | Activity [5]: 29.35%; Activity [6]: 34.55%; Activity [7]: 5.09%; Activity [8]: 11.4%; Activity [9]: 31.98%; Activity [10]: 20.64%; Activity [11]: 54.16%; Activity [12]: 12.83%
CN(C)CCCn1c(/C=C/c2cccc(O)c2)nc2ccccc2c1=O | > 20 | > 20 | 6.1 | > 20 | –
CN(C)CCCn1c(/C=C/c2ccc(Cl)cc2Cl)nc2cc(Cl)ccc2c1=O | 5.75 | 12.9 | 8.58 | 13.3 | –
COc1ccc(/C=C/c2nc3cc(OC)c(OC)cc3c(=O)n2CCCN(C)C)cc1OC | – | > 20 | – | – | –
CN(C)CCn1c(/C=C/c2ccc(F)cc2)nc2ccccc2c1=O | > 20 | > 20 | > 20 | > 20 | –
CCCCn1c(/C=C/c2ccc(Cl)cc2Cl)nc2ccccc2c1=O | > 20 | > 20 | > 20 | > 20 | –
CCCCn1c(/C=C/c2cccc([N+](=O)[O-])c2)nc2ccccc2c1=O | > 20 | > 20 | > 20 | > 20 | –
CN(C)CCCn1c(/C=C/c2ccc(Cl)cc2)nc2cc(Cl)ccc2c1=O | 6.88 | 14.1 | 6.43 | 7.72 | –
CN(C)CCCn1c(/C=C/c2ccc3c(c2)OCO3)nc2cc(Cl)ccc2c1=O | > 20 | > 20 | > 20 | > 20 | –
COc1cc2nc(/C=C/c3ccc(F)cc3)n(CCCN(C)C)c(=O)c2cc1OC | > 20 | – | > 20 | > 20 | inhibition [13]: inactive; Activity [14]: inactive; inhibition [15]: inactive
CCCCn1c(/C=C/c2ccccc2Br)nc2ccccc2c1=O | > 20 | > 20 | > 20 | > 20 | –
COc1cc2nc(/C=C/c3ccc(Cl)cc3Cl)n(CCCN(C)C)c(=O)c2cc1OC | 5.92 | 12.7 | 6.45 | 6.37 | –
CCCCn1c(/C=C/c2ccc(OC)c(OC)c2)nc2ccccc2c1=O | > 20 | > 20 | > 20 | > 20 | –

From ChEMBL document CHEMBL3414503, “Distinct novel quinazolinone exhibits selective inhibition in MGC-803 cancer cells by dictating mutant p53 function” (Eur J Med Chem, 2015)
